Source: publication PMC4168015 (Journal of biomolecular screening, 2013)
Entries after “also recorded” stand apart in the source; their conditions may differ. Read-outs that look alike come from different tables or passages of the source.

Columns and labels:
[1] = biological target: Skp2-Cks1 interaction (Homo sapiens, UniProt P61024+Q13309); test: AlphaScreen assay for Skp2-Cks1 interaction; format: binding
[2] = biological target: SCF^Skp2 (E3) ubiquitination of p27 (Homo sapiens, UniProt Q13309); test: In vitro p27 ubiquitination assay; format: biochemical
In short: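 Mouse p27 translated in rabbit reticulocyte lysate with [35S]-methionine and phosphorylated by recombinant CDK2–cyclin E. It was then mixed with 100 nM E1, 200 nM His-Cdc34, 100 nM SCFSkp2, 50 nM Cks1, 10 μM ubiquitin, 10 μM methylated ubiquitin, ATP regeneration system, 1 μM ubiquitin aldehyde and 1 μM MG132. Run 30 min, 30 °C; products read by SDS-PAGE/phosphorimager. Test compound 40 μM.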

[3] = test system: mink lung epithelial cell line stably expressing GFP-p27; test: GFP-p27 stabilization in mink lung epithelial cell line; format: cell-based; conditions: for endogenous p27 level: mink lung epithelial cell line; for stabilization of GFP-p27: mink lung epithelial cell line stably expressing GFP-p27
[4] = test system: p210^bcr-abl; conditions: read-out: IC50 against p210^bcr-abl in vitro; cited from earlier work
[5] = test system: K562 leukemia cell lines; conditions: read-out: GI50 against K562 leukemia cell lines; cited from earlier work
[6] = biological target: Cks1 (Homo sapiens) (UniProt P61024); test: ITC; conditions: cited from earlier work
Cks1 (Homo sapiens), sequence (P61024 2-79): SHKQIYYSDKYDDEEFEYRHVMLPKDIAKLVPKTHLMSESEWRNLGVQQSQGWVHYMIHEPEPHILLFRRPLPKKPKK

[7] = biological target: Cks1 (Homo sapiens) (UniProt P61024); conditions: cited from earlier work
[8] = read-out: Inhibition of Skp2-Cks1 IC50, AlphaScreen, GST-Skp2/Skp1 20 nM, Cks1 200 nM
[9] = read-out: p27 Ub IC50, in vitro p27 ubiquitination

Skp2, sequence (Q13309 whole entry): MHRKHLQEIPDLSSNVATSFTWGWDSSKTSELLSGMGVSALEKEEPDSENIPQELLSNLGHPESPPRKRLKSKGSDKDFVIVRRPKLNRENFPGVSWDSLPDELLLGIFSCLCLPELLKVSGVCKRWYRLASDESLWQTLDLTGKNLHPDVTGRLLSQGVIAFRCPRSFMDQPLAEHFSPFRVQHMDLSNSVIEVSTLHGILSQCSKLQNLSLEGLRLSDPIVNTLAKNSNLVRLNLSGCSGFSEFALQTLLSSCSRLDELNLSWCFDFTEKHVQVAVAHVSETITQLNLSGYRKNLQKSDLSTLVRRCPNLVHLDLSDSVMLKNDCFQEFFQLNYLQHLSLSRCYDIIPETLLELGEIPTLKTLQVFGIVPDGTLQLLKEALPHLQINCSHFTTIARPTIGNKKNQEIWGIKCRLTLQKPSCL

Molecule	IC50 [1, 8] [µM]	IC50 [2, 9] [µM]	effect on Skp2-Cks1 interaction (in words) ([1]; AlphaScreen)	effect on p27 ubiquitination in vitro (in words) [2]	other results
O=C1C=CC(=O)C=C1 [BQ, 1,4-benzoquinone, reference compound]			no effect	no effect	IC50 [1]: 626 ± 65.7 µM; IC50 [2]: > 300 µM
Skp2 (from UniProt Q13309)					Kd [6]: 14 nM; Kd [7]: 140 nM
Cc1cc(O)ccc1O [MHQ, methylhydroquinone, reference compound]			no effect	no effect	IC50 [1]: 434 ± 39.5 µM; IC50 [2]: > 300 µM

Now from value to molecule, other results behind:

IC50 [1, 8] [µM]	IC50 [2, 9] [µM]	Molecule	effect on Skp2-Cks1 interaction (in words) ([1]; AlphaScreen)	effect on p27 ubiquitination in vitro (in words) [2]	other results
8310 ± 1460	> 300	CCCCC(=O)c1ccc(OC)c(C)c1 [Compound E857]			
71 ± 4.4	~15	CCCCC(=O)c1ccc(OC)c(C)c1 [Compound Q857]	blocked the Skp2-Cks1 interaction at low μM concentrations	inhibited p27 ubiquitination in vitro	
1090 ± 189	> 300	CCCCC(=O)c1ccc(OC)c(C)c1 [Compound A857]			
36 ± 6.2	~30	O=C(OCC12CC3CC(CC(C3)C1)C2)c1ccc(NCc2cc(O)ccc2O)cc1 [Compound 857]	blocked the Skp2-Cks1 interaction at low μM concentrations		endogenous p27 level [3]: increases only marginally; stabilization of GFP-p27 [3]: dose-dependent stabilization; IC50 [4]: 12.6 µM; GI50 [5]: 12.8 µM; effect on p27 ubiquitination in vitro (in words) ([2]; listed as NSC689857): impeded p27 polyubiquitination in a dose-dependent manner; also recorded: inhibited p27 ubiquitination in vitro
75.6 ± 6.8	~80	COC(=O)c1ccc(CCc2cc(O)ccc2O)cc1 [NSC681152]	blocked the Skp2-Cks1 interaction at low μM concentrations	impeded p27 polyubiquitination in a dose-dependent manner; also recorded: inhibited p27 ubiquitination in vitro	endogenous p27 level [3]: increases only marginally; stabilization of GFP-p27 [3]: dose-dependent stabilization; IC50 [4]: 2.64 µM; GI50 [5]: 18.5 µM
